Screens deposited in PubChem BioAssay by several laboratories.
m-calpain inh = calpain II (pig) inhibition. purified calpain II, fluorogenic peptide substrate, 30 min. inhibition, % at 16 µM. hit rate 0.37% among 220,000. AID 1236;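 active means inhibition above about 50%, limit read from the data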
Mcl1-Bid inh = disrupts binding of human Mcl-1 to Bid peptide. hit rate 0.97% among 220,000. inhibition, % at 21.7 µM. Q07820. TR-FRET Mcl-1/Bid-Dy647 peptide binding, 1536-well. AID 1021;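 active means compounds that cut the binding signal by more than half at the single screening dose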;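 further: His-tagged Mcl-1 with europium anti-His antibody binding Bid BH3 peptide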
Target sequence (Q07820 whole entry, looked up): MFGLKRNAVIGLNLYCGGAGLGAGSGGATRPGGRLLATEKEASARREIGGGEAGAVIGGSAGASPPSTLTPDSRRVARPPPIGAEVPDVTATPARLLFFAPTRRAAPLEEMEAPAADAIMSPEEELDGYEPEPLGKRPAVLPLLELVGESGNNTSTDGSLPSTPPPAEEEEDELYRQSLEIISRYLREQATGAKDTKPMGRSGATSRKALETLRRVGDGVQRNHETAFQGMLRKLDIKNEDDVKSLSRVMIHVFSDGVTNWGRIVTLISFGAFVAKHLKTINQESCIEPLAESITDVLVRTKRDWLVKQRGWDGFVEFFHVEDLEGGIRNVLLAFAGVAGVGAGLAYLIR
Biofilm kill mix = mixture kills Candida albicans biofilm cells. hit rate 0.02% among 120,000. inhibition, % at 7.6 µM. C. albicans biofilm persisters + clotrimazole, fluorescence viability; primary screen in compound mixtures of four per well. AID 1242;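 active means inhibition above 30.3% in the primary screen of four-compound pools, then above 30% when the compound was retested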;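 further: compounds exposed to preformed 24 h biofilms for 48 h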
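Incubation: 24 h biofilm formation, then 48 h compound exposure, 37 °C | Material: C. albicans biofilms | Buffer or medium: RPMI/MOPS medium, pH 7.0 | Measured by: 2-h Alamar Blue fluorescence, 535/590 nm excitation/emission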
Arbovirus inh = arbovirus infection inhibition. arbovirus infection cell-based antiviral screen. inhibition, % at 10 µM. hit rate 0.37% among 200,000; in the data active means inhibition above about 30%
Mcl1-Noxa inh = disrupts binding of human Mcl-1 to Noxa peptide; Q07820; TR-FRET Mcl-1/Noxa peptide binding, 2 h; inhibition, % at 21.7 µM; hit rate 1.5% among 220,000;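 active means compounds that cut the protein-peptide binding signal by more than 50% relative to plate controls in a single-dose test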;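 further: His-tagged Mcl-1 with rhodamine Noxa BH3 peptide and terbium anti-His antibody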
Mcl-1 Bim block = inhibitors of Bim-Mcl-1 interaction, human; hit rate 0.1% among 190,000; Q07820; Bead-based flow cytometry, Bim peptide-Mcl-1 binding; inhibition, % at 10 µM; in the data active means inhibition above about 40%
A number is an active result. Compounds with a hit are over-represented: about 2.8% of the library has one in this group of screens.

Screening CCCCCn1c(N)c(-c2nc3ccccc3o2)c2c([N+](=O)[O-])nn(CC)c(=O)c21 returned m-calpain inh inactive, Mcl1-Bid inh 60.5, Biofilm kill mix inactive, Arbovirus inh inactive, Mcl1-Noxa inh 97.3 and Mcl-1 Bim block inactive.
For COc1ccc(/C=N/NC(=O)c2ccc(O)cc2O)cc1CSc1ccccn1 the results were m-calpain inh inactive, Mcl1-Bid inh inactive, Biofilm kill mix inactive, Arbovirus inh inactive, Mcl1-Noxa inh 98 and Mcl-1 Bim block inactive.
For Cc1cc(C)cc(-n2cccc2/C=C2/C(=N)N3C(=NC2=O)SN=C3S(C)(=O)=O)c1 the results were m-calpain inh inactive, Mcl1-Bid inh inactive, Biofilm kill mix inactive, Arbovirus inh inactive, Mcl1-Noxa inh inactive and Mcl-1 Bim block inactive.
For O=C(C1=C(O)C(=O)N(c2ncccn2)C1c1cccc(Cl)c1)c1ccco1 (stereo not drawn) the results were m-calpain inh inactive, Mcl1-Bid inh inactive, Arbovirus inh inactive, Mcl1-Noxa inh 63 and Mcl-1 Bim block inactive.
CN(C)c1ccc(C(CNC(=O)c2ccccc2F)c2c[nH]c3ccccc23)cc1 (stereo not drawn) was read as m-calpain inh inactive, Mcl1-Bid inh inactive, Biofilm kill mix inactive, Arbovirus inh inactive, Mcl1-Noxa inh 66 and Mcl-1 Bim block inactive.
`CC(NC(=O)CCc1nnc(CCCc2ccccc2)o1)c1ccccc1` (stereo not drawn) gave m-calpain inh inactive, Mcl1-Bid inh inactive, Biofilm kill mix inactive, Arbovirus inh inactive, Mcl1-Noxa inh inactive and Mcl-1 Bim block inactive.
For O=C(CSc1nc2ccc([N+](=O)[O-])cc2[nH]1)c1ccc2ccccc2c1 the results were m-calpain inh inactive, Mcl1-Bid inh inactive, Arbovirus inh inactive, Mcl1-Noxa inh 62 and Mcl-1 Bim block inactive.
For COc1cc(/C=C2/C(=O)NN(c3ccc(Cl)cc3)C2=O)ccc1OC(=O)c1ccco1 the results were m-calpain inh inactive, Mcl1-Bid inh inactive, Biofilm kill mix inactive, Arbovirus inh inactive, Mcl1-Noxa inh 62 and Mcl-1 Bim block inactive.
Screening O=S(=O)(CCSc1ccc(C(F)(F)F)cn1)c1ccc(Cl)cc1 returned m-calpain inh inactive, Mcl1-Bid inh inactive, Biofilm kill mix inactive and Mcl1-Noxa inh inactive.
Screening COc1cc(-c2nc3ccccn3c2/N=C/c2ccccc2)ccc1O returned m-calpain inh inactive, Mcl1-Bid inh inactive, Arbovirus inh inactive, Mcl1-Noxa inh inactive and Mcl-1 Bim block inactive.
COc1cc([N+](=O)[O-])ccc1NC(=O)CC1SC(=Nc2ccc(F)cc2)N(CCC2=CCCCC2)C1=O (stereo not drawn) was read as m-calpain inh inactive, Mcl1-Bid inh inactive, Biofilm kill mix inactive, Arbovirus inh 48, Mcl1-Noxa inh inactive and Mcl-1 Bim block inactive.
CC(=O)Nc1cccc(OCC(=O)Nc2ccccc2)c1 was read as m-calpain inh inactive, Mcl1-Bid inh inactive, Arbovirus inh inactive, Mcl1-Noxa inh inactive and Mcl-1 Bim block inactive.
For Cc1cccc(-c2nc(Nc3ccc(N4CCOCC4)cc3)c3ccccc3n2)c1 the results were m-calpain inh inactive, Mcl1-Bid inh inactive, Biofilm kill mix inactive, Arbovirus inh inactive, Mcl1-Noxa inh 82 and Mcl-1 Bim block inactive.
COc1cccc(COc2nc3c(c(=O)n(C)c(=O)n3C)n2C)c1 was read as m-calpain inh 76, Mcl1-Bid inh inactive, Arbovirus inh inactive, Mcl1-Noxa inh inactive and Mcl-1 Bim block inactive.
O=C(O)c1c(NC(=O)c2cccc3ccccc23)sc2c1CCC2 was read as m-calpain inh inactive, Mcl1-Bid inh inactive, Arbovirus inh 55, Mcl1-Noxa inh inactive and Mcl-1 Bim block inactive.
Screening NC(=O)c1ccc(N2CCN(c3ccc(O)cc3)CC2)c([N+](=O)[O-])c1 returned m-calpain inh inactive, Mcl1-Bid inh inactive, Biofilm kill mix inactive, Arbovirus inh inactive, Mcl1-Noxa inh 64.1 and Mcl-1 Bim block inactive.
For CC1CCN(c2c(NCC3CCC(C(=O)NCCCc4ccccc4)CC3)c(=O)c2=O)CC1 (stereo not drawn) the results were m-calpain inh inactive, Mcl1-Bid inh inactive, Biofilm kill mix inactive and Mcl1-Noxa inh inactive.
O=C(Cc1ccc(S(=O)(=O)N2CCOCC2)s1)Nc1nc2c(s1)CCCC2 was read as m-calpain inh inactive, Mcl1-Bid inh inactive, Arbovirus inh inactive, Mcl1-Noxa inh 71 and Mcl-1 Bim block inactive.
For CC1(C)CC2(CCO1)OC(=O)CC2C(=O)Nc1ccccc1Cl (stereo not drawn) the results were m-calpain inh inactive, Mcl1-Bid inh inactive, Biofilm kill mix inactive, Arbovirus inh inactive, Mcl1-Noxa inh inactive and Mcl-1 Bim block inactive.
Screening N#C/C(=C\c1ccc(O)c([N+](=O)[O-])c1)c1nc2ccccc2s1 returned m-calpain inh inactive, Mcl1-Bid inh inactive, Biofilm kill mix inactive, Arbovirus inh 46.1, Mcl1-Noxa inh 66.2 and Mcl-1 Bim block inactive.
O=[N+]([O-])c1cccc(-c2nc3ccc([N+](=O)[O-])cc3[nH]2)c1 was read as m-calpain inh inactive, Mcl1-Bid inh inactive, Biofilm kill mix inactive, Arbovirus inh inactive, Mcl1-Noxa inh 58 and Mcl-1 Bim block inactive.
